From ChEMBL document CHEMBL1131467, “Identification and initial structure-activity relationships of a novel class of nonpeptide inhibitors of blood coagulation factor Xa” (J Med Chem, 1998)

Columns and labels:
Prothrombin = Prothrombin (Homo sapiens, UniProt P00734); test: Inhibitory activity against human Thrombin
Outline: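 Human thrombin at 1 nM final, in Tris 0.05 M, NaCl 0.15 M, 0.1% PEG-8000, pH 7.5, room temperature. Enzyme and compound preincubated 30 min; reaction started with Pefachrome TH (50 μM final). Absorbance at 405 nm followed for 5 min. IC50 is the level that halves control initial velocity; apparent Ki by Cheng-Prusoff, assuming competitive inhibition.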

[1] = biological target: Cationic trypsin (Bos taurus); test: Inhibitory activity against bovine trypsin
Coagulation factor X = Coagulation factor X (Homo sapiens, UniProt P00742); test: Inhibitory activity against human Coagulation factor X
Outline: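 Human factor Xa at 1 nM final, in 0.05 M Tris, 0.15 M NaCl, 0.1% PEG-8000, pH 7.5, room temperature. Compound preincubated with enzyme 30 min, then Spectrozyme FXa added (200 μM final). Run in triplicate. IC50 taken from initial velocities; Ki by Cheng-Prusoff, assuming competitive inhibition.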

Sequence of Coagulation factor X (P00742 41-179 limits assumed): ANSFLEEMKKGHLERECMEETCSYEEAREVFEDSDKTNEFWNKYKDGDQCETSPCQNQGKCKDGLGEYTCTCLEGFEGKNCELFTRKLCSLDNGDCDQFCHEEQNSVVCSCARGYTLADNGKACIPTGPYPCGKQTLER
Sequence of Coagulation factor X (P00742 235-488 limits assumed): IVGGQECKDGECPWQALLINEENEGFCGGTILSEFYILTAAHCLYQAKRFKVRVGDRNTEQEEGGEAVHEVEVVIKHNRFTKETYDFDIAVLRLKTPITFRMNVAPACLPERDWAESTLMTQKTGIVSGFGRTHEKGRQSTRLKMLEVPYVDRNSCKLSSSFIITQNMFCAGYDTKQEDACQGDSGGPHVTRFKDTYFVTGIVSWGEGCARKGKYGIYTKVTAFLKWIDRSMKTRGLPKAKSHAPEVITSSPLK

SMILES	IC50 (Prothrombin)	IC50 [1]	IC50 (Coagulation factor X)
COC(=O)C(Cc1cccc(C(=N)N)c1)C(/C=C/c1ccccc1)NC(=O)c1ccc(-c2ccc(OC)cc2OC)cc1 (stereo unspecified)	3.5 µM	2.9 µM	90 nM
COC(=O)C(Cc1cccc(C(=N)N)c1)C(/C=C/c1ccccc1)NC(=O)c1ccccc1C (stereo unspecified)			1200 nM
COC(=O)C(Cc1cccc(C(=N)N)c1)C(/C=C/c1ccccc1)NC(=O)c1ccc2ccccc2c1 (stereo unspecified)			160 nM
CC(=O)OCC(Cc1cccc(C(=N)N)c1)C(/C=C/c1ccccc1)NC(=O)c1ccc(-c2ccccc2)cc1 (stereo unspecified)	3.8 µM		360 nM
COC(=O)C(Cc1cccc(C(=N)N)c1)C(/C=C/c1ccccc1)NC(=O)c1ccc(-c2ccccc2OC)cc1 (stereo unspecified)	3.3 µM	1.8 µM	50 nM
COC(=O)C(Cc1cccc(C(=N)N)c1)C(/C=C/c1ccccc1)NC(=O)c1ccc(-c2ccccc2C)cc1 (stereo unspecified)	9 µM	3.1 µM	90 nM
COC(=O)C(Cc1cccc(C(=N)N)c1)C(/C=C/c1ccccc1)NC(=O)C1CCC(C2CCCCC2)CC1 (stereo unspecified)			1120 nM
COC(=O)C(Cc1cccc(C(=N)N)c1)C(/C=C/c1ccccc1)NS(=O)(=O)c1ccc(-c2ccccc2)cc1 (stereo unspecified)			1970 nM
COC(=O)C(Cc1cccc(C(=N)N)c1)C(/C=C/c1ccccc1)NC(=O)c1ccc(-c2ccccc2)cc1 (stereo unspecified)	18 µM		110 nM
COC(=O)[C@H](Cc1cccc(C(=N)N)c1)[C@@H](/C=C/c1ccccc1)NC(=O)c1ccccc1			700 nM
COC(=O)C(Cc1cccc(C(=N)N)c1)C(/C=C/c1ccccc1)NC(=O)c1ccc(C2CCCCC2)cc1 (stereo unspecified)			580 nM
CCc1ccccc1-c1ccc(C(=O)NC(/C=C/c2ccccc2)C(Cc2cccc(C(=N)N)c2)C(=O)OC)cc1 (stereo unspecified)	5.3 µM		380 nM
COC(=O)C(Cc1cccc(C(=N)N)c1)C(/C=C/c1ccccc1)NC(=O)c1ccc(Cc2ccccc2)cc1 (stereo unspecified)			460 nM
COC(=O)C(Cc1cccc(C(=N)N)c1)C(/C=C/c1ccccc1)NC(=O)c1ccc(-c2cccc(OC)c2)cc1 (stereo unspecified)	2.4 µM	2.2 µM	110 nM
CCOc1cccc(-c2ccc(C(=O)NC(/C=C/c3ccccc3)C(Cc3cccc(C(=N)N)c3)C(=O)OC)cc2)c1 (stereo unspecified)	4.3 µM	3.6 µM	180 nM
N=C(N)c1cccc(CC(C(=O)O)C(/C=C/c2ccccc2)NC(=O)c2ccc(-c3ccccc3)cc2)c1 (stereo unspecified)	7.7 µM		2700 nM
COC(=O)C(Cc1cccc(C(=N)N)c1)C(/C=C/c1ccccc1)NC(=O)c1ccc(Oc2ccccc2)cc1 (stereo unspecified)			1220 nM
CCOc1ccc(-c2ccc(C(=O)NC(/C=C/c3ccccc3)C(Cc3cccc(C(=N)N)c3)C(=O)OC)cc2)cc1 (stereo unspecified)	2 µM	2.8 µM	360 nM
COC(=O)[C@@H](Cc1cccc(C(=N)N)c1)[C@@H](/C=C/c1ccccc1)NC(=O)c1ccccc1			2000 nM

SMILES	IC50 (Prothrombin)	IC50 [1]	IC50 (Coagulation factor X)
CN(C)C(=O)C(Cc1cccc(C(=N)N)c1)C(/C=C/c1ccccc1)NC(=O)c1ccc(-c2ccccc2)cc1 (stereo unspecified)			4400 nM
COC(=O)C(Cc1cccc(C(=N)N)c1)C(/C=C/c1ccccc1)NC(=O)c1ccc(C)cc1 (stereo unspecified)			600 nM
CCc1ccc(-c2ccc(C(=O)NC(/C=C/c3ccccc3)C(Cc3cccc(C(=N)N)c3)C(=O)OC)cc2)cc1 (stereo unspecified)			890 nM
CCOc1ccccc1-c1ccc(C(=O)NC(/C=C/c2ccccc2)C(Cc2cccc(C(=N)N)c2)C(=O)OC)cc1 (stereo unspecified)	3.8 µM	1.8 µM	60 nM
COC(=O)C(Cc1cccc(C(=N)N)c1)C(/C=C/c1ccccc1)NC(=O)c1ccc(-c2ccc(OC)c(OC)c2)cc1 (stereo unspecified)	4.7 µM		30 nM
COC(=O)C(Cc1cccc(C(=N)N)c1)C(/C=C/c1ccccc1)NC(=O)c1ccc(-c2cccc(C)c2)cc1 (stereo unspecified)	7.2 µM		120 nM
CCc1cccc(-c2ccc(C(=O)NC(/C=C/c3ccccc3)C(Cc3cccc(C(=N)N)c3)C(=O)OC)cc2)c1 (stereo unspecified)	1.7 µM	2.6 µM	390 nM
COC(=O)C(Cc1cccc(C(=N)N)c1)C(/C=C/c1ccccc1)NC(=O)c1ccc(-c2ccc(OC)cc2)cc1 (stereo unspecified)	2.7 µM	2.9 µM	80 nM
N=C(N)c1cccc(CCC(/C=C/c2ccccc2)NC(=O)c2ccc(-c3ccccc3)cc2)c1 (stereo unspecified)	31 µM		950 nM
COC(=O)C(Cc1cccc(C(=N)N)c1)C(/C=C/c1ccccc1)NC(=O)c1cccc(C)c1 (stereo unspecified)			1100 nM
COC(=O)C(Cc1cccc(C(=N)N)c1)C(/C=C/c1ccccc1)NC(=O)c1ccccc1 (stereo unspecified)			700 nM
COC(=O)C(Cc1cccc(C(=N)N)c1)C(/C=C/c1ccccc1)NC(=O)c1cccc2ccccc12 (stereo unspecified)			790 nM
COC(=O)C(Cc1cccc(C(=N)N)c1)C(/C=C/c1ccccc1)NC(=O)c1ccc(-c2ccc(C)cc2)cc1 (stereo unspecified)	4.8 µM	2.8 µM	240 nM
COCC(Cc1cccc(C(=N)N)c1)C(/C=C/c1ccccc1)NC(=O)c1ccc(-c2ccccc2)cc1 (stereo unspecified)	8.7 µM	10 µM	540 nM
N=C(N)c1cccc(CC(CO)C(/C=C/c2ccccc2)NC(=O)c2ccc(-c3ccccc3)cc2)c1 (stereo unspecified)			650 nM
COC(=O)[C@H](Cc1cccc(C(=N)N)c1)[C@@H](CCc1ccccc1)NC(=O)c1ccc(-c2ccccc2)cc1			60 nM
COC(=O)C(Cc1cccc(C(=N)N)c1)C(CCc1ccccc1)NC(=O)c1ccc(-c2ccccc2)cc1 (stereo in doubt; 8a)			60 nM
COC(=O)C(Cc1cccc(C(=N)N)c1)C(CCc1ccccc1)NC(=O)c1ccc(-c2ccccc2)cc1 (stereo in doubt; 8b)			310 nM
